A selection: hits, their analogues and other compounds. The true share with any hit is near 1.9%.
M5 ag: CHRM5 agonism in calcium assay; CHO-K1 hM5 cells, Fluo-8 calcium fluorescence; 0% DMSO wells, 100% maximal acetylcholine response; activation, % at 3 µM; 360,000 tested, 0.19% active; AID 624037;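 active = activation above the run's mean over test compounds plus 3 SD, cut at about 23% in these data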;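 also: signal is peak over basal fluorescence ratio across the kinetic read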
Target sequence (P08912 whole entry, looked up): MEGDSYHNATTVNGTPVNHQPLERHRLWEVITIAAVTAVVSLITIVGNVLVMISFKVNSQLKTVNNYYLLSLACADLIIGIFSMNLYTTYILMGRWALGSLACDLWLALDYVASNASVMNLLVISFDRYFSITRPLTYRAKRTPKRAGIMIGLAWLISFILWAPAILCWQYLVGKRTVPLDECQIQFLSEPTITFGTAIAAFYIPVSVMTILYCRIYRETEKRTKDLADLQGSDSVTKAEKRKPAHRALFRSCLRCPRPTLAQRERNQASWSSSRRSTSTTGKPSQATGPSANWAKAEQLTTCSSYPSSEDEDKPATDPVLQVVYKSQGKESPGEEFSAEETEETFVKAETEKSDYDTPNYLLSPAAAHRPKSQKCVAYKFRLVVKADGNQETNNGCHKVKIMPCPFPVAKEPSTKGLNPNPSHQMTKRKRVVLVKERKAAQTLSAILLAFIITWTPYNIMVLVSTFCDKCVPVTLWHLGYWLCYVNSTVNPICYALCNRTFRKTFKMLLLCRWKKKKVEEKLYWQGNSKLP
M4 antag: blocks acetylcholine activation of human M4 receptor; inhibition, % at 3 µM; 360,000 tested, 0.73% active; CHO-hM4 cells, ACh EC80, Fluo-8 calcium fluorescence;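 active = inhibition above its plate's cutoff, the mean inhibition of sample wells plus 3 SD, cut at about 27% in these data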
M5 PAM: potentiates acetylcholine response at human M5 receptor; CHO-K1 hM5, Fluo-8 calcium, ACh EC20 PAM; 0% = ACh EC20, 100% = ACh EC100; activation, % at 3 µM; 360,000 tested, 0.3% active; AID 624038;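 active = activation above the run cutoff, the mean activation of all test compounds plus 3 SD, cut at about 18% in these data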
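system = human M5 receptor in CHO-K1 cells | reagent = EC20 acetylcholine as agonist stimulus | compound dosing = single-point, 3 µM nominal | incubation = Fluo-8 loading 80 min at 37 °C plus 30 min room temperature | detection = Fluo-8 calcium dye fluorescence, kinetic read | benchmarks = low control EC20 acetylcholine (0%), high control EC100 acetylcholine (100%)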
M5 antag: CHRM5 antagonism in calcium assay | CHO-hM5 cells, Fluo-8 calcium fluorescence, ACh EC80 | inhibition, % at 3 µM | 360,000 tested, 0.59% active;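 active = inhibition above a per-plate cutoff, the mean of that plate's test compounds plus 3 SD, cut at about 27% in these data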
CHRM4 PAM: potentiates acetylcholine response at human M4 receptor; P08173; CHO-K1 hM4/Gqi5, Fluo-8 calcium fluorescence, ACh EC20; 0% = ACh EC20, 100% = maximal ACh; activation, % at 3 µM; 360,000 tested, 0.4% active;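 active = activation above its plate's cutoff, the mean activation of sample wells plus 3 SD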
M4 ag: agonists of human muscarinic M4 receptor (CHRM4) | AID 624127 | 360,000 tested, 0.14% active | activation, % at 3 µM | CHO-K1 hM4/Gqi5, Fluo-8 calcium fluorescence; vehicle 0%, full acetylcholine response 100% | P08173;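 active = activation above the run mean over all test wells plus 3 SD, cut at about 32% in these data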;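 also: peak over basal fluorescence ratio per well then scaled between controls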
A number is an active result; n = inactive; x = not tested or not shown; ! = not active in a repeat.

SMILES	M5 ag	M4 antag	M5 PAM	M5 antag	CHRM4 PAM	M4 ag
CCOC(=O)c1cnc(SCc2ccc(Cl)c(Cl)c2)nc1N1CC1	n	n	n	n	n	n
CC(C)COC(=O)c1ccccc1C(=O)OCC(C)C	n	n	n	n	n	n
Cc1c(N=Cc2c(O)n(CCc3ccccc3)c(=O)[nH]c2=O)c(=O)n(-c2ccccc2)n1C	n	n	n	n	n	n
CC1(C(O)(C#CCN2CCCCC2)c2ccccc2)CCCC1 (configuration not stated)	n	99	n	99	n	n
Cc1nn(Cc2ccccc2Cl)c(Cl)c1C(=O)O	n	n	n	n	n	n
CCOC(=O)c1ccc(NC(=O)N2C[C@@H]3C[C@@H](C2)c2cccc(=O)n2C3)cc1	n	69	n	n	n	n
COC(=O)C1=C(c2ccc(C(C)=O)cc2)C[C@@H]2CC[C@H]1N2C(=O)NCCOc1ccccc1Cl	n	n	n	n	n	n
COc1ccc(NC2Oc3cc4c(cc3C(c3cc(OC)c(OC)c(OC)c3)C2C)OCO4)cc1 (configuration not stated)	n	n	19	n	n	n
CCCCn1c(=O)c(C(=O)Nc2ncccc2C)c(O)c2ccccc21	n	n	n	n	n	33
CCS(=O)(=O)NCc1nnc2n1-c1ccc(Cl)cc1C(c1ccccc1)=NC2	n	n	n	n	n	n
CCN(CC)c1ccc(/C=C2\C(=O)NC(=S)N(c3ccc(OC)cc3OC)C2=O)o1	34	n	n	n	n	n
CCC[N+]12CCC(CC1)C(C(O)(c1ccccc1)c1ccccc1)C2 (configuration not stated)	n	n	n	28	n	n
CCCC[N+]12CCC(CC1)C(C(O)(c1ccccc1)c1ccccc1)C2 (configuration not stated)	n	n	n	n	n	n
O=P(Oc1ccccc1)(N1CCOCC1)N1CCOCC1	n	n	n	n	15	n
CN1C2CCC1CC(OC(=O)c1cccc(O)c1)C2 (configuration not stated)	n	n	n	n	n	n
COc1ccc(-n2nnnc2C(CCSC)N2CCC(n3c(=O)[nH]c4ccccc43)CC2)cc1 (configuration not stated)	n	n	n	n	n	n
OC(Cn1c2ccccc2c2ccccc21)C[n+]1cccc2ccccc21 (configuration not stated)	n	40	n	58	n	n
CC(C)(C)c1ccc(C(=O)C2CCCN(C3CCC3)C2)cc1 (configuration not stated)	n	32	n	n	n	n
CC[N+]12CCC(CC1)C(=C(c1ccccc1)c1ccccc1)C2	n	97	n	99	n	n
CON(C)C(=O)Nc1ccc(Cl)cc1	n	n	n	n	n	n
C(=NC12CN3CN(CN(C3)C1)C2)c1cccnc1	n	n	n	n	19	n
C[n+]1ccc(-c2cc[n+](C)cc2)cc1	61!	n	n	n	n	n
O=C(COc1ccc(Cl)cc1)NC1CN2CCC1CC2 (configuration not stated)	n	n	n	38	n	n
Cc1ccc(S(=O)(=O)N[C@@H](CCCCN)C(=O)CCl)cc1	39	n	n	n	n	n
O=C1/C(=C\c2cccnc2)N2CCC1CC2	n	n	n	n	n	n
SMILES	M5 ag	M4 antag	M5 PAM	M5 antag	CHRM4 PAM	M4 ag
N#CC1=C(N)Oc2c(c(=O)oc3ccccc23)C1c1cccnc1 (configuration not stated)	n	n	20	n	n	n
Cc1ccc(C[n+]2c(-c3ccc(C)cc3)cc(-c3ccc(C)cc3)cc2-c2ccc(C)cc2)cc1	n	n	n	37	n	n
NNc1n[nH]c(=S)n1N	n	n	n	n	n	n
O=[N+]([O-])c1cc([As](=O)(O)O)ccc1O	36	n	n	n	n	n
O=C(Nc1ccc(Cl)cc1)O/N=C(\c1ccccc1)c1ccccn1	n	n	n	33	n	n
OC(CC#CCN1CCCCCC1)(c1ccccc1)C1CCCC1 (configuration not stated)	n	91	n	84	n	n
Nc1ccc(CC(N)c2csc(Nc3ncccn3)n2)cc1 (configuration not stated)	n	n	n	n	n	n
C[C@]12CCC3C(CC[C@H]4C[C@@H](O)CC[C@]34C)C1=CC[C@@H]2O (some centres not stated)	n	n	n	n	n	n
O=C(Nc1cccnc1)c1c(O)c2c(n(Cc3ccccc3)c1=O)CCCC2	n	n	n	n	n	n
CCOC(=O)[C@]12Cc3cc(C)ccc3[C@H]1N(C1CCCCC1)C(=O)c1cc(OC)ccc12	50	65	n	n	n	n
COc1cc(C2c3cc4c(cc3CC3COC(=O)C32)OCO4)cc(OC)c1OC (configuration not stated)	n	n	n	n	n	n
COc1ccc(C(=O)C2CCCN(Cc3cnc(C)s3)C2)cc1OC (configuration not stated)	n	n	n	n	n	n
CC(=O)N1CCC(N2CCCC(C(=O)c3cccc(Cl)c3)C2)CC1 (configuration not stated)	n	27	n	n	n	n
C=C1C(=O)O[C@@H]2C[C@@H](C)[C@@H]3C=CC(=O)[C@@]3(C)[C@@H](OC(=O)CC(=O)O[C@H]3[C@@H]4C(=C)C(=O)O[C@@H]4C[C@@H](C)[C@@H]4C=CC(=O)[C@]43C)[C@H]12	n	39	n	n	n	n
CC(C)(C)c1ccc(CSc2cnn(C(C)(C)C)c(=O)c2Cl)cc1	n	n	n	28	n	n
Cc1ccc(C(C)C)c(OCC#CCN2CCCC2)c1	n	32	n	44	n	n
CCCCCCC[n+]1ccc(-c2cc[n+](CCCCCCC)cc2)cc1	n	n	n	n	n	n
CC(C)[N+](C)(CCC(C(N)=O)(c1ccccc1)c1ccccc1)C(C)C	n	100	n	99	n	n
CC(C)(C)c1ccc(C(=O)C2CCCN(Cc3ccon3)C2)cc1 (configuration not stated)	n	n	n	n	n	n
CCOC(=O)[C@]1(C#N)[C@@H]2C=CC(C(N)=O)=CN2[C@@H](C(N)=O)[C@@H]1c1ccc(F)cc1	n	n	n	n	n	n
N#CC(C#N)=NNc1ccc(-n2ccc(C(F)(F)F)n2)cc1	n	n	n	30	n	n

Screening results deposited in PubChem BioAssay by The Scripps Research Institute Molecular Screening Center.
